In series [1] the test system is Vero. The experiment in a line: Cytotoxicity against african green monkey Vero cells at 4.7 ug/mL. The conditions noted are these: chlorocebus sabaeus. It is filed as cell-based.
Series [2] concerns Cryptococcus neoformans. The experiment in a line: […] activity against Cryptococcus neoformans. Type of series: functional, organism-based.
The test system of series [3] is Staphylococcus aureus. As to the kind of experiment: Antibacterial activity against methicillin-resistant Staphylococcus aureus. Type of series: functional, organism-based.
Series [4] concerns Staphylococcus aureus. The experiment in a line: Antimicrobial activity against Staphylococcus aureus. It is filed as functional, organism-based.
The test system of series [5] is Mycobacterium intracellulare. The experiment in a line: Antibacterial activity against Mycobacterium intracellular. Type of series: functional, organism-based.
The test system of series [6] is Human immunodeficiency virus 1. The experiment in a line: Antiviral activity against HIV1 infected in human PBMCs. Type of series: functional, organism-based.
The test system of series [7] is Vero. The experiment in a line: Cytotoxicity against african green monkey Vero cells. It is filed as cell-based. The conditions noted are these: chlorocebus sabaeus. Put shortly: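 Vero (African green monkey kidney) cell cytotoxicity, reported in µg/mL. Compounds without cytotoxicity were scored at a tested concentration of 4.7 µg/mL.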
Series [8] relates to Plasmodium falciparum. The experiment in a line: Antimalarial activity against Plasmodium falciparum D6. It is filed as functional, organism-based.
Series [9] concerns Plasmodium falciparum. The experiment in a line: Antimalarial activity against chloroquine-resistant Plasmodium falciparum W2. Type of series: functional, organism-based.
Series [10] relates to Leishmania donovani. As to the kind of experiment: Antileishmanial activity against Leishmania donovani. It is filed as functional, organism-based.
Series [11] concerns Mycobacterium tuberculosis. As to the kind of experiment: Antitubercular activity against Mycobacterium tuberculosis H37Rv. It is filed as functional.
Series [12] relates to Plasmodium falciparum. As to the kind of experiment: Antimalarial activity against chloroquine-resistant Plasmodium falciparum W2 at 5 ug/mL. It is filed as functional, organism-based.
The subject of series [13] is Plasmodium falciparum. As to the kind of experiment: Antimalarial activity against Plasmodium falciparum D6 at 5 ug/mL. It is filed as functional, organism-based.
For series [14], the system named is Leishmania donovani. As to the kind of experiment: Antileishmanial activity against Leishmania donovani at 5 ug/mL. It is filed as functional, organism-based.

Converted amounts (≈) assume the structure as drawn. The source made the active and inactive calls. The calls are words filed in the database; no cut-off is given here.

`[O-][N+]1=C(C2=C[C@@]3(O)CC/C=C\CCCCN4CC[C@@H]2[C@]2(CC5/C=C\CCCCN5[C@H]23)C4)c2[nH]c3ccccc3c2CC1` (stereo partly specified): the Activity entry in [1] is given as “Non-toxic”. Moreover, the result in series [2], in [3], in series [4], in series [5] and in series [6] was inactive.

In general, IC50 refers to the concentration that inhibits the measured activity by half. The IC90 is the concentration at which the effect reaches the 90% level. The term MIC denotes the lowest concentration found to suppress growth. As for `[O-][n+]1ccc2c([nH]c3ccccc32)c1C1=C[C@@]2(O)CC/C=C\CCCCN3CC[C@@H]1[C@]1(C[C@@H]4/C=C\CCCCN4[C@H]12)C3`, in [7], the Activity was determined as 4.2 µg/mL. Further, the IC50 came to 0.011 µg/mL (≈ 0.0195 µM) in [8]; 1 µg/mL (≈ 1.77 µM) in [2]; 0.013 µg/mL (≈ 0.023 µM) in series [9]; 1.1 µg/mL (≈ 1.95 µM) in series [10]; 0.4 µg/mL (≈ 0.708 µM) in series [3]; 0.5 µg/mL (≈ 0.885 µM) in series [4]. Half-maximal inhibition in series [5] (IC50) was put at 0.2 µg/mL (≈ 0.354 µM). In series [10], this compound displayed an IC90 of 3.8 µg/mL (≈ 6.73 µM). Besides, inhibition of growth in [11] (MIC) required 3.9 µg/mL (≈ 6.91 µM).

In the case of `O=C1CCCN2[C@@H]3[C@@]45CN6CCCC/C=C\CC[C@@]3(C=C(c3nccc7c3[nH]c3ccccc37)[C@@H]4CC6)O[C@]2(CC1)C5`, the IC50 in [8] was found to be 1.6 µg/mL (≈ 2.84 µM); in series [9] it was 3.7 µg/mL (≈ 6.57 µM). Besides, in series [1], the Activity entry is reported as “Non-toxic”. The result in series [2], in series [3], in series [12], in series [13], in series [4] and in series [5] was inactive. For the same compound, the result in series [14] was inactive.

The compound `O=C1CCCN2[C@@H](CC1)C[C@]13CN4CCCC/C=C\CC[C@](O)(C=C(c5nccc6c5[nH]c5ccc(O)cc56)[C@@H]1CC4)[C@H]23` showed an Activity in series [7] of 4.3 µg/mL.

As usually defined, the EC50 is the concentration needed to bring the measured effect to its halfway point. Compound `Oc1cccc2c1[nH]c1c(C3=C[C@@]4(O)CC/C=C\CCCCN5CC[C@@H]3[C@]3(CC6/C=C\CCCCN6[C@H]34)C5)nccc12` (stereo partly specified) had an Activity in series [7] of 1.1 µg/mL. For the same compound, the concentration for an effect of 90% (IC90) in series [10] was found to be 11 µg/mL (≈ 19.5 µM). In addition, the EC50 in series [6] amounted to 0.59 µM.

With `O[C@]12C=C(c3nccc4c3[nH]c3ccccc34)C3CCN(CCCC/C=C\CC1)C[C@@]31C[C@]34CC[C@H](CCCN3[C@H]12)O4` (stereo partly specified) [6-Deoxymanzamine X], the Activity in series [7] came out at 4.7 µg/mL. Also, the IC50 turned out to be 2 µg/mL (≈ 3.54 µM) in series [2], 1.5 µg/mL (≈ 2.66 µM) in series [3], 1.5 µg/mL (≈ 2.66 µM) in series [4] and 6.25 µg/mL (≈ 11.1 µM) in series [5]. In series [11], this compound had a minimal inhibitory concentration (MIC) of 1.8 µg/mL (≈ 3.19 µM).

Turning to `C[C@@H]1[C@H](O)[C@@H](C)/C=C/C=C/C=C/C=C/C=C/C=C/C=C/[C@H](O[C@@H]2O[C@H](C)[C@@H](O)[C@H](N)[C@@H]2O)C[C@@H]2O[C@](O)(C[C@@H](O)C[C@@H](O)[C@H](O)CC[C@@H](O)C[C@@H](O)CC(=O)O[C@H]1C)C[C@H](O)[C@H]2C(=O)O` [AMPHOTERICIN B], the IC90 in series [10] came to 0.15 µg/mL (≈ 0.162 µM).

Regarding `O=CC1=C[C@@]2(O)CC/C=C\CCCCN3CC[C@@H]1[C@]1(C[C@@H]4/C=C\CCCCN4[C@H]12)C3` [IRCINAL], in [1], the Activity entry is “Non-toxic”. Moreover, the result in series [2], in [3], in series [12], in [13] and in series [4] was inactive. In addition, the IC50 in [10] is 4.6 µg/mL (≈ 11.2 µM); in series [5], 50 µg/mL (≈ 122 µM). In addition, the 90% effect concentration (IC90) in [10] was determined as 8.5 µg/mL (≈ 20.7 µM). For the same compound, the MIC in series [11] was 30.2 µg/mL (≈ 73.6 µM). The compound also yielded an EC50 in series [6] of 6.8 µM.

Consider `OC1=C[C@@]2(O)CC/C=C\CCCCN3CC[C@@H]1[C@]1(C[C@@H]4/C=C\CCCCN4[C@H]12)C3` [IRCINOL A], for which the IC50 came to 2.4 µg/mL (≈ 6.02 µM) in series [8], 3.1 µg/mL (≈ 7.78 µM) in series [9], 30 µg/mL (≈ 75.3 µM) in series [3] and 50 µg/mL (≈ 125 µM) in series [5]. For the same compound, in [1], the Activity entry is “Non-toxic”. Besides, the outcome in series [2] and in [4] was inactive. For the same compound, the IC90 in series [10] was found to be 0.7 µg/mL (≈ 1.76 µM). This compound also came in with an MIC in series [11] of 1.9 µg/mL (≈ 4.77 µM). In [6], this compound registered an EC50 of 4.3 µM.

In turn, `O[C@]12C=C(c3nccc4c3[nH]c3ccccc34)[C@@H]3CCN(CCCC/C=C\CC1)C[C@@]31C[C@@H]3/C=C\CCCCN3[C@H]12` [MANZAMINE A] gave an Activity in series [7] of 1.2 µg/mL. For the same compound, in [10], the 90% effect level (IC90) was put at 1.8 µg/mL (≈ 3.28 µM). Moreover, in series [6], the EC50 is 4.2 µM.

As for `O=C1CCCN2[C@@H](CC1)C[C@]13CN4CCCC/C=C\CC[C@](O)(C=C(c5nccc6c5[nH]c5ccccc56)C1CC4)[C@H]23` (stereo partly specified) [MANZAMINE E], the Activity result in [1] is given as “Non-toxic”. The outcome in [2], in series [3] and in [4] was inactive. This compound also showed an IC90 in series [10] of 6.8 µg/mL (≈ 12 µM). Further, in series [6], the EC50 came out at 13.1 µM.

Turning to `O=C1CCCN2[C@@H](CC1)C[C@]13CN4CCCC/C=C\CC[C@](O)(C=C(c5nccc6c5[nH]c5c(O)cccc56)C1CC4)[C@H]23` (stereo partly specified) [MANZAMINE F], the Activity entry in [1] was “Non-toxic”. For the same compound, the 90% effect level in series [10] (IC90) was put at 7 µg/mL (≈ 12.1 µM). Besides, the result in series [3] and in series [4] was inactive. This compound also registered an EC50 in series [6] of 7.3 µM.

`O[C@]12C=C(c3nccc4c3[nH]c3ccccc34)[C@@H]3CCN(CCCC/C=C\CC1)C[C@@]31CC/C=C\CCCCN[C@H]12` [MANZAMINE J]: the IC50 in [8] is 1.3 µg/mL (≈ 2.36 µM); in series [9], 0.75 µg/mL (≈ 1.36 µM); in [10], 25 µg/mL (≈ 45.4 µM); in [5] it was 15 µg/mL (≈ 27.2 µM). Also, the Activity entry in series [1] was “Non-toxic”. Besides, the result in [2], in series [3] and in [4] was inactive. For the same compound, the 90% effect concentration (IC90) in series [10] was determined as 45 µg/mL (≈ 81.7 µM). Also, 1.7 µg/mL (≈ 3.09 µM) was the least that counted as inhibitory in series [11] (MIC).

`Oc1ccc2[nH]c3c(C4=C[C@@]5(O)CC/C=C\CCCCN6CC[C@@H]4[C@@]4(C6)C[C@@]67CC[C@@H](CCCN6[C@H]45)O7)nccc3c2c1` [MANZAMINE X]: in series [1], the Activity result is listed as “Non-toxic”. Further, the IC50 in [2] is 3 µg/mL (≈ 5.17 µM); in series [3], 0.75 µg/mL (≈ 1.29 µM); in series [4], 1 µg/mL (≈ 1.72 µM); in [5] it was 1.5 µg/mL (≈ 2.58 µM). The compound further gave a concentration giving a half-maximal response (EC50) in series [6] of 2.3 µM.

`O[C@@H]1CCCN2CC[C@@H]1O[C@@]13CC[C@@H](OC[C@]45CN6CCCC/C=C\CC[C@](O)(C=C(c7nccc8c7[nH]c7ccccc78)[C@@H]4CC6)[C@H]25)[C@@H](O)CCN1[C@@H]1[C@]2(CN4CCCC/C=C\CC[C@]1(O)C=C(c1nccc5c1[nH]c1ccccc15)[C@@H]2CC4)C3` [NEO-KAULUAMINE]: the half-inhibitory concentration (IC50) is 1.7 µg/mL (≈ 1.46 µM) in series [8]; 3 µg/mL (≈ 2.58 µM) in series [2]; 2.8 µg/mL (≈ 2.41 µM) in series [9]; 4.2 µg/mL (≈ 3.61 µM) in series [10]; 3 µg/mL (≈ 2.58 µM) in [5]. The Activity result in [1] was “Non-toxic”. Besides, the IC90 in series [10] came out at 8.2 µg/mL (≈ 7.05 µM). The outcome in series [3] and in [4] was inactive. In [11], this compound gave an MIC of 2 µg/mL (≈ 1.72 µM). The compound further showed an EC50 in series [6] of 2.3 µM.

In turn, `N=C(N)c1ccc(OCCCCCOc2ccc(C(=N)N)cc2)cc1` [PENTAMIDINE] came in with an IC90 in series [10] of 10 µg/mL (≈ 29.4 µM).

Regarding `CO[C@H]1/C=C/O[C@@]2(C)Oc3c(C)c(O)c4c(O)c(c(/C=N/N5CCN(C)CC5)c(O)c4c3C2=O)NC(=O)/C(C)=C\C=C\[C@H](C)[C@H](O)[C@@H](C)[C@@H](O)[C@@H](C)[C@H](OC(C)=O)[C@@H]1C` [RIFAMPIN], inhibition of growth in [11] (MIC) required 0.5 µg/mL (≈ 0.608 µM).

For the origin of these results see ChEMBL document CHEMBL1148197, “Three new manzamine alkaloids from a common Indonesian sponge and their activity against infectious and tropical parasitic diseases” (J Nat Prod, 2004).
